Reference: ChEMBL document CHEMBL5154772, “Biological Investigation of a Water-Soluble Isoginkgetin-Phosphate Analogue, Targeting the Spliceosome with In Vivo Antitumor Activity” (J Med Chem, 2022)

How the values were obtained:
[1] = Metabolic stability in mouse liver microsomes assessed as intrinsic clearance incubated for 45 mins by HPLC-MS/MS analysis; format: ADME, Microsome; settings: read-out: CLH
In short: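 Incubation with mouse or human liver microsomes for 45 min, with or without NADPH. Remaining parent compound was quantified over time by HPLC-MS/MS and expressed as % remaining; intrinsic clearance is given in μL/min/mg protein.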

[2] = AUC(0 to t) in Beagle dog at 26.76 mg/kg, iv administered as single dose measured up to 24 hrs; format: ADME, organism-based, Canis lupus familiaris; set-up: dose 26.76 mg/kg, time < 24 hrs, route iv; settings: in vivo
In short: (§1)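 Single intravenous dose. Mice were male C57BL/6J, 12 per route; tail-vein blood was collected under sodium heparin, with 3 mice sampled at each pair of times (0.083/2, 0.25/4, 0.5/8, 1/24 h). Dogs were male beagles (n=3); jugular blood was collected under K2 EDTA predose and at 0.083, 0.25, 0.5, 1, 2, 4, 6, 8 and 24 h. Plasma was prepared from the samples.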

[3] = Stability in mouse plasma assessed as compound remaining incubated up to 2 hrs by HPLC-MS/MS analysis; format: ADME, cell-free; settings: read-out: Stability
In short: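 Incubation in mouse or human plasma for up to 2 h, with compound remaining expressed as a percentage.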

[4] = Total clearance in C57BL/6J mouse at 9.103 mg/kg, ip administered as single dose measured up to 24 hrs; format: ADME, organism-based; settings: in vivo
In short: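 Male C57BL/6J mice, single IP dose. Tail-vein blood into sodium heparin for plasma. Twelve mice per route, three per pair of time points: 0.083 and 2 h, 0.25 and 4 h, 0.5 and 8 h, 1 and 24 h. Parameters derived from plasma concentration–time data.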

[5] = Toxicity in C57BL/6 mouse assessed as change in liver weight at 100 mg/kg, ip administered as single dose and measured after 15 days (reference value: 1.2 to 1.3 g); format: organism-based; settings: in vivo, 360 h, time 15 day
In short: (§2)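 Female C57BL/6 mice given one IP injection of 100 µL, at 50, 100, 250 or 500 mg/kg in sterile PBS, two mice per dose; PBS-injected controls. Behaviour checked right after and at 30 min. Body weight recorded every 2–3 days for 15 days, then liver, spleen and kidneys weighed.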

[6] = MRT(0 to t) in C57BL/6J mouse at 9.103 mg/kg, ip administered as single dose measured up to 24 hrs; format: ADME, organism-based; settings: in vivo
In short: (§3)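 Single intraperitoneal dose in male C57BL/6J mice (12 per route). Tail-vein blood was collected under sodium heparin for plasma, with 3 mice sampled at each pair of times: 0.083/2, 0.25/4, 0.5/8 and 1/24 h. F denotes bioavailability.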

[7] = MRT(0 to t) in C57BL/6J mouse at 0.711 mg/kg, iv administered as single dose measured up to 24 hrs; format: ADME, organism-based; settings: in vivo; in short: as §1
[8] = target: Prostaglandin G/H synthase 1 (Homo sapiens) (UniProt P23219); experiment: Inhibition of COX1 (unknown origin) at 10 uM
[9] = Toxicity in C57BL/6 mouse assessed as behavioral changes at 50 to 500 mg/kg, ip and measured upto 30 mins post administration; format: organism-based; settings: in vivo, 0.5 h, dose 50-500 mg/kg; in short: as §2
[10] = Tmax in C57BL/6J mouse at 9.103 mg/kg, ip administered as single dose measured up to 24 hrs; format: ADME, organism-based; settings: in vivo; in short: as §3
[11] = target: Beta-1 adrenergic receptor (Homo sapiens) (UniProt P08588); experiment: Antagonist activity at ADRB1 (unknown origin) at 10 uM; format: functional; set-up: scale not given: the % may be the effect or the level left
Chain of Beta-1 adrenergic receptor (Homo sapiens) (P08588 whole entry, looked up): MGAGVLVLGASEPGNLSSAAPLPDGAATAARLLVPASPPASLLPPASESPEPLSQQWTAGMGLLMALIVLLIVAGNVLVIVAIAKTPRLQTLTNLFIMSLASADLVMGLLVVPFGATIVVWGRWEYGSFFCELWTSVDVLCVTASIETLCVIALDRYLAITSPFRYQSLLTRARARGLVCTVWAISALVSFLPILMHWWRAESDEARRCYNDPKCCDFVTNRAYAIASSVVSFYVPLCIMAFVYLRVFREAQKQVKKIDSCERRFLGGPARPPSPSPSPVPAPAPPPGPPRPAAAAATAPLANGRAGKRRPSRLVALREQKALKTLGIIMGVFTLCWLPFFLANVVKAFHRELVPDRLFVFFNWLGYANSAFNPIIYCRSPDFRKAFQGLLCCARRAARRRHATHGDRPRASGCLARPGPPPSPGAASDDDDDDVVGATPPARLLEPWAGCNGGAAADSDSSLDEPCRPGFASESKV
In short: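 Single-concentration safety screen at 10 μM across a 47-target panel. GPCRs were run in antagonist mode and enzymes in inhibitor mode.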

[12] = Toxicity in C57BL/6 mouse assessed as change in kidney weight at 100 mg/kg, ip administered as single dose and measured after 15 days (reference value: 0.3 g); format: organism-based; settings: in vivo, 360 h, time 15 day; in short: as §2

With COc1ccc(-c2cc(=O)c3c(O)cc(OP(=O)([O-])[O-])c(-c4cc(-c5cc(=O)c6c(O)cc(OP(=O)([O-])[O-])cc6o5)ccc4OC)c3o2)cc1.[Na+].[Na+].[Na+].[Na+] the microsomal CLint [1] was 8 µL/min/mg, the AUC(0-t) at 24 h [2] was 655 µg·h/mL and the remaining at 2 h [3] was 98.1%. For the same compound, the CL/F [4] was 154 mL/min/kg, the Activity [5] was 1 g and the MRT last at 24 h [6] was 42 min. For the same compound, the MRT last at 24 h [7] was 54 min, the inhibition [8] was 52.8% and the Activity [9] was “Non-Toxic”. For the same compound, the Tmax [10] was 5 min, the Activity [11] was 35% and the Activity [12] was 0.2 g.
